# In PMC7350150 (Neoplasia (New York, N.Y.), 2020):
# Entries after “also recorded” stand apart in the source; their conditions may differ.
# Columns and labels:
# [1] = Brain penetration of PARP inhibitors in mice; type: in vivo, male C57 mice; conditions: for Kp: po, AUC1-4h
# [2] = system: MDA-MB-436 breast cancer xenograft; assay: MDA-MB-436 breast cancer xenograft efficacy; type: in vivo, BALB/c nude mice; conditions: for tumor relapse at day 89: two months after treatment terminated
# Outline: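 MDA-MB-436 cells at 2.5 × 10⁷ cells/mL in 1:1 PBS/Matrigel, implanted subcutaneously in the right front flank of 6–8-week female BALB/c nude mice. At ~130 mm³, mice stratified into six groups of nine. Oral BID dosing for 28 days: vehicle (0.5% methylcellulose), test compound from 1.6 mg/kg, or a comparator PARP inhibitor at 25 or 50 mg/kg. Tumours followed to day 89.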
# [3] = system: intracellular PAR levels in HeLa cells; assay: Inhibition of H2O2-induced PAR synthesis; type: cell-based; conditions: Homo sapiens, 18 h, read-out: IC50 of intracellular PARP activity
# [4] = system: intracellular PARP activity in H2O2-treated SF-295 cells; assay: Inhibition of H2O2-induced PAR synthesis; type: cell-based; conditions: Homo sapiens, SF-295, read-out: IC50 of intracellular PARP activity
# Outline: (§1)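 Cells seeded at 5000/well in DMEM with 10% FBS. After 4 h, test compound added as eight serial dilutions (0.02–200 nM final) in 0.1% DMSO for 18 h. DNA damage induced with 200 μM H₂O₂ at 37 °C for 5 min. Cells fixed in ice-cold methanol at −20 °C and stained overnight at 4 °C with anti-PAR mAb, Alexa 488 secondary and DAPI. Nuclear PAR intensity imaged; IC50 taken from residual activity.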
# [5] = system: intracellular PARP activity in H2O2-treated GL261 cells; assay: Inhibition of H2O2-induced PAR synthesis; type: cell-based, murine; conditions: Mus musculus, GL261, read-out: IC50 of intracellular PARP activity
# Outline: as §1
# [6] = PK study in healthy mice; type: in vivo, Mouse
# Outline: (§2)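 Healthy animals given a single dose. Mouse: 10 mg/kg p.o. or 1 mg/kg i.v. Rat: 5 mg/kg p.o. or 2 mg/kg i.v. Dog: 2 mg/kg p.o. or 1 mg/kg i.v. Plasma deproteinised with acetonitrile containing internal standard and centrifuged at 14,000 rpm for 8 min. Drug measured by LC–MS/MS. Dosing solutions analysed to confirm the actual dose given.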
# [7] = PK study in rat; type: in vivo
# Outline: as §2
# [8] = PK study in dog; type: in vivo
# Outline: as §2
# [9] = QWBA tissue distribution of [14C] pamiparib; type: in vivo, Long-Evans rats; conditions: rats, single oral 5 mg/kg, 24 h post treatment
# [10] = Brain penetration after intravenous administration, Kpuu; type: in vivo, SD rats; conditions: male, Sprague-Dawley, rat, brain and plasma (unbound), 1 mg/kg
# [11] = biological target: Human BCRP (Homo sapiens, UniProt Q9UNQ0); assay: ATP-dependent uptake activity, BCRP substrate test; type: in vitro ADME; conditions: 0.5 μM to 30 μM; uptake ratio ≥ 2-fold is positive
# Human BCRP, sequence (Q9UNQ0 whole entry): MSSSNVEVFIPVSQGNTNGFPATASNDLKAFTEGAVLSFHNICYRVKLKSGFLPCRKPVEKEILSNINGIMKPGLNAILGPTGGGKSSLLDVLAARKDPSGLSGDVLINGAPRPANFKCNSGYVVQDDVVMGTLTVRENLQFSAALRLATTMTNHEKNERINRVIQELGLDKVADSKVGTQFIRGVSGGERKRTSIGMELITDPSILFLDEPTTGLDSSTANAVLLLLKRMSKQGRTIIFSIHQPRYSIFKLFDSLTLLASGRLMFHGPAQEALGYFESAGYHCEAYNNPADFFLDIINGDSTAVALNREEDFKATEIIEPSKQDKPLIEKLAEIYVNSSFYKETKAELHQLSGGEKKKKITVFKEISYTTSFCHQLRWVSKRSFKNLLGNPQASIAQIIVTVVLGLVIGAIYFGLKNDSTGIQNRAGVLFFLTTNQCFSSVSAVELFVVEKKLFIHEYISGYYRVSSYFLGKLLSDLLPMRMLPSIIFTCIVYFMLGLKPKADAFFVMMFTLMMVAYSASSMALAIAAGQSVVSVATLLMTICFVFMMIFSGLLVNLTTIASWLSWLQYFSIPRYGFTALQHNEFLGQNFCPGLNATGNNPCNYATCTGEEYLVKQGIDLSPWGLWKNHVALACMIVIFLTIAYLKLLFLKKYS
# [12] = biological target: P-gp (Homo sapiens, UniProt P08183); assay: P-gp efflux activity in MDCKII-MDR1 cell monolayer; type: in vitro ADME; conditions: 1 µM and 10 µM; ER > 2 and decrease to < 50% with inhibitor suggests substrate
# P-gp, sequence (P08183 whole entry): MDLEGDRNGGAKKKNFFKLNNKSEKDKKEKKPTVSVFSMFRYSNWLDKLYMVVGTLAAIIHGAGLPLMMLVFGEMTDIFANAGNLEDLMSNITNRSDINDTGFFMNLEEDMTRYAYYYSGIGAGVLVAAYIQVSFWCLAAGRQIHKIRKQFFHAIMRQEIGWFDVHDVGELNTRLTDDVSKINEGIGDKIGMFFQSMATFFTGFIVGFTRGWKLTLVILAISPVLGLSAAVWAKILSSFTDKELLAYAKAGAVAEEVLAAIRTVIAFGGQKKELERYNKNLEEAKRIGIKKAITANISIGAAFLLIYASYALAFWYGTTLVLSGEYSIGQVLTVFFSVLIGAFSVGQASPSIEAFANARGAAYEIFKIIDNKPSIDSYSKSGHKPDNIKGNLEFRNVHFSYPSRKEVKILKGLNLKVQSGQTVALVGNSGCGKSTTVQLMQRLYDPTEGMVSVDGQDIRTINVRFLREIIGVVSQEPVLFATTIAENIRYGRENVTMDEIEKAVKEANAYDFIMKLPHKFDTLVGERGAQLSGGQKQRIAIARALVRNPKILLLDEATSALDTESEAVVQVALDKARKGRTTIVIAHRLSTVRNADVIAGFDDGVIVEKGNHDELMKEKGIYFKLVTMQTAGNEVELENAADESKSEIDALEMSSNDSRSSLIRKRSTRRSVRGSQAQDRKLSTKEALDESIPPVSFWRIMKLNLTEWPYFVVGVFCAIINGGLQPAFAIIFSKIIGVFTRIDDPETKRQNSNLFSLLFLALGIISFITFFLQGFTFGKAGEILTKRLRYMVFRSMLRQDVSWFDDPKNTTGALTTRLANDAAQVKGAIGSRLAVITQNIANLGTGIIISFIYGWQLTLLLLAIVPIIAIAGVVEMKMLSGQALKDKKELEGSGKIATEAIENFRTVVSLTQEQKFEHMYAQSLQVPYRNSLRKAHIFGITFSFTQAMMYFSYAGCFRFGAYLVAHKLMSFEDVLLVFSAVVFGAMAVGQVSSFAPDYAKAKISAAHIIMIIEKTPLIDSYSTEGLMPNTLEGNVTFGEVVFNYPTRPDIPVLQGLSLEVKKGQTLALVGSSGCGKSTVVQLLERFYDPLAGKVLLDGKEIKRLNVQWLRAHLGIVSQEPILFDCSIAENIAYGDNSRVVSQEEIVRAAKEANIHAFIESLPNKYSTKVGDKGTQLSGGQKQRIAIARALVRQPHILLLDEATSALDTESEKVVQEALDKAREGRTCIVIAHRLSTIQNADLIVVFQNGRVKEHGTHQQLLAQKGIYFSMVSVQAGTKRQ
# [13] = PK/PD in MDA-MB-436 xenograft; type: in vivo, mice; conditions: BALB/c nude, mouse, tumor, oral, 5.45 mg/kg
# [14] = system: PARylation in MDA-MB-436 xenograft tumors; assay: PK/PD in MDA-MB-436 xenograft; type: in vivo, mice; conditions: single dose 5.45, first 12 h
# [15] = system: intracranial H209 xenograft; assay: Intracranial H209 xenograft survival; type: in vivo, BALB/c nude mice; conditions: pamiparib 3 mg/kg BID day 1–21, 29–49; TMZ 50 mg/kg; combination TMZ 50 mg/kg plus pamiparib 0.75 mg/kg BID
# [16] = system: PARylation in brain tumors, intracranial H209 xenograft; assay: Brain penetration and PD in intracranial H209 xenograft; type: in vivo, mice; conditions: single dose 3 mg/kg p.o., 4 h after treatment
# [17] = system: GL261 syngeneic intracranial glioma; assay: GL261 syngeneic intracranial glioma model survival; type: in vivo, Mice; conditions: single agent 9 mpk
# [18] = system: SNB-19; assay: Pamiparib and TMZ combination, anti-proliferation; type: cell-based; conditions: Homo sapiens, SNB-19, read-out: EC50 of TMZ single agent
# [19] = system: SF-295; assay: Pamiparib and TMZ combination, anti-proliferation; type: cell-based; conditions: Homo sapiens, SF-295, read-out: EC50 of TMZ single agent
# [20] = system: T98G; assay: Pamiparib and TMZ combination, anti-proliferation; type: cell-based; conditions: Homo sapiens, read-out: EC50 of TMZ single agent
# [21] = system: SF-539; assay: Pamiparib and TMZ combination, anti-proliferation; type: cell-based; conditions: Homo sapiens, SF-539, read-out: EC50 of TMZ single agent
# [22] = system: U-118MG; assay: Pamiparib and TMZ combination, anti-proliferation; type: cell-based; conditions: Homo sapiens, read-out: EC50 of TMZ single agent
# [23] = system: U251; assay: Pamiparib and TMZ combination, anti-proliferation; type: cell-based; conditions: Homo sapiens, U-251, read-out: EC50 of TMZ single agent
# [24] = system: LN-229; assay: Pamiparib and TMZ combination, anti-proliferation; type: cell-based; conditions: Homo sapiens, LN-229, read-out: EC50 of TMZ single agent
# [25] = system: U87-MG; assay: Pamiparib and TMZ combination, anti-proliferation; type: cell-based; conditions: Homo sapiens, U-87 MG, read-out: EC50 of TMZ single agent
# [26] = system: NCI-H2227; assay: Pamiparib and TMZ combination, anti-proliferation; type: cell-based; conditions: read-out: EC50 of TMZ single agent
# [27] = system: DMS153; assay: Pamiparib and TMZ combination, anti-proliferation; type: cell-based; conditions: Homo sapiens, DMS-153, read-out: EC50 of TMZ single agent
# [28] = system: NCI-H1048; assay: Pamiparib and TMZ combination, anti-proliferation; type: cell-based; conditions: Homo sapiens, NCI-H1048, read-out: EC50 of TMZ single agent
# [29] = system: NCI-H209; assay: Pamiparib and TMZ combination, anti-proliferation; type: cell-based; conditions: Homo sapiens, NCI-H209, read-out: EC50 of TMZ single agent
# [30] = system: NCI-H1436; assay: Pamiparib and TMZ combination, anti-proliferation; type: cell-based; conditions: Homo sapiens, NCI-H1436, read-out: EC50 of TMZ single agent
# [31] = system: NCI-H2286; assay: Pamiparib and TMZ combination, anti-proliferation; type: cell-based; conditions: Homo sapiens, NCI-H2286, read-out: EC50 of TMZ single agent
# [32] = system: NCI-H69; assay: Pamiparib and TMZ combination, anti-proliferation; type: cell-based; conditions: Homo sapiens, NCI-H69, read-out: EC50 of TMZ single agent
# [33] = system: intracranial H209-TR xenografts; assay: Intracranial H209-TR xenograft survival; type: in vivo, BALB/c nude mice; conditions: same treatment schedule as intracranial H209
# [34] = male, C57, mouse, brain and plasma, Brain/Plasma, single p.o. dose: Pamiparib 10, Talazoparib 3, Olaparib 50, Niraparib 50 mg/kg
# [35] = single p.o. dose: Pamiparib 10, Talazoparib 3, Olaparib 50, Niraparib 50 mg/kg
# [36] = mouse, plasma, intravenous, 1 mg/kg
# [37] = Rat, 5 mg/kg p.o. or 2 mg/kg i.v.
compound,measurement,setting,value
"NC(=O)c1cccc2cn(-c3ccc([C@@H]4CCCNC4)cc3)nc12 [Niraparib, niraparib]",Kp at 1 h,"[1]; male, C57, mouse, brain and plasma, oral, Brain/Plasma, concentration, 1 h, single p.o. dose: Pamiparib 10, Talazoparib 3, Olaparib 50, Niraparib 50 mg/kg",0.06
same,Kp at 2 h,"[1]; male, C57, mouse, brain and plasma, oral, Brain/Plasma, concentration, 2 h, single p.o. dose: Pamiparib 10, Talazoparib 3, Olaparib 50, Niraparib 50 mg/kg",0.08
same,Kp at 4 h,"[1]; male, C57, mouse, brain and plasma, oral, Brain/Plasma, concentration, 4 h, single p.o. dose: Pamiparib 10, Talazoparib 3, Olaparib 50, Niraparib 50 mg/kg",0.14
same,Kp,[1]; [34],0.09
same,"AUC1-4h, Brain",[1]; [35],1849 ng·h/g
"O=C(c1cc(Cc2n[nH]c(=O)c3ccccc23)ccc1F)N1CCN(C(=O)C2CC2)CC1 [Olaparib, olaparib, reference compound]","AUC1-4h, Brain",[1]; [35],56 ng·h/g
same,objective responses,"[2]; olaparib high-dose group (50 mg/kg, BID)",100%
same,tumor relapse at day 89,[2]; olaparib 25 mg/kg BID,tumor relapse was observed
C[C@]12CCCN1CC1=NNC(=O)c3cc(F)cc4[nH]c2c1c34 [Pamiparib],IC50,[3],0.00024 µM
same,IC50,[4],0.00017 µM
same,IC50,[5],0.00025 µM
same,AUC 0-inf/Dose,"[6]; Mouse, 10 mg/kg p.o. or 1 mg/kg i.v.",552 ± 194 ng.h/mL per mg/kg
same,half-life,"[6]; mouse, plasma",3.2 ± 0.5 h
same,Vd,[6]; [36],5.7 ± 0.5 L/kg
same,clearance,[6]; [36],29.9 ± 2.4 mL/min/kg
same,bioavailability,"[6]; mouse, plasma, oral",99 ± 35%
same,AUC 0-inf/Dose,[7]; [37],694 ± 124 ng.h/mL per mg/kg
same,clearance,[7]; [37],22.7 ± 2.8 mL/min/kg
same,half-life,"[7]; rat, plasma",5.5 ± 0.8 h
same,Vd,"[7]; rat, plasma, intravenous, 2 mg/kg",6.9 ± 0.7 L/kg
same,bioavailability,"[7]; rat, plasma, oral",94 ± 17%
same,AUC 0-inf/Dose,"[8]; Dog, 2 mg/kg p.o. or 1 mg/kg i.v.",800 ± 95 ng.h/mL per mg/kg
same,half-life,"[8]; dog, plasma",3.6 ± 1.9 h
same,Vd,"[8]; dog, plasma, intravenous, 1 mg/kg",2.1 ± 0.2 L/kg
same,bioavailability,"[8]; dog, plasma, oral",73 ± 4%
same,drug concentration in brain,[1]; maintained for 4 h post treatment,> 100 ng/g
same,Kp,[1]; [34],0.18
same,"AUC1-4h, Brain",[1]; [35],820 ng·h/g
same,drug concentration in the brain as share of the detected plasma level,[9],approximately 20%
same,Kp,[10],0.158
same,BCRP substrate assessment,[11],not a substrate of P-gp or BCRP
same,P-gp substrate assessment,[12],not a substrate of P-gp or BCRP
same,objective responses,"[2]; day 29, lowest dose 1.6 mg/kg BID",100%
same,objective responses (PR plus CR),"[2]; day 29, pamiparib oral, BID for 28 days, doses from 1.6 mg/kg",100%
same,tumor relapse at day 89,[2]; pamiparib lowest dose 1.6 mg/kg,tumor relapse was observed
same,concentration at 4 h,[13],~800 nM
same,intra-tumor concentration,[14],> 0.5 µmol/kg
same,median survival,[15],26.5 days
same,inhibition of PARylation in brain tumors,[16],complete inhibition of PARylation; also recorded: completely inhibited
same,median survival,[17],21 days
"Cn1nnc2c(C(N)=O)ncn2c1=O [TMZ, Temozolomide]",EC50,[18],> 300 µM
same,EC50,[19],> 300 µM
same,EC50,[20],> 300 µM
same,EC50,[21],80 µM
same,EC50,[22],> 300 µM
same,EC50,[23],32 µM
same,EC50,[24],> 300 µM
same,EC50,[25],> 300 µM
same,EC50,[26],576 µM
same,EC50,[27],60 µM
same,EC50,[28],153 µM
same,EC50,[29],63 µM
same,EC50,[30],> 300 µM
same,EC50,[31],182 µM
same,EC50,[32],15 µM
same,median survival,[15],75 days
same,median survival,[33],24 days
"Cn1ncnc1[C@H]1c2n[nH]c(=O)c3cc(F)cc(c23)N[C@@H]1c1ccc(F)cc1 [Talazoparib, talazoparib]","AUC1-4h, Brain",[1]; [35],85 ng·h/g
